Experimental data of several laboratories.
Target: Dual specificity tyrosine-phosphorylation-regulated kinase 2 (DYRK2, Homo sapiens, UniProt Q92630)
Method: competition with immobilised ligand
Sequence (Q92630 1-601, as in one of the studies): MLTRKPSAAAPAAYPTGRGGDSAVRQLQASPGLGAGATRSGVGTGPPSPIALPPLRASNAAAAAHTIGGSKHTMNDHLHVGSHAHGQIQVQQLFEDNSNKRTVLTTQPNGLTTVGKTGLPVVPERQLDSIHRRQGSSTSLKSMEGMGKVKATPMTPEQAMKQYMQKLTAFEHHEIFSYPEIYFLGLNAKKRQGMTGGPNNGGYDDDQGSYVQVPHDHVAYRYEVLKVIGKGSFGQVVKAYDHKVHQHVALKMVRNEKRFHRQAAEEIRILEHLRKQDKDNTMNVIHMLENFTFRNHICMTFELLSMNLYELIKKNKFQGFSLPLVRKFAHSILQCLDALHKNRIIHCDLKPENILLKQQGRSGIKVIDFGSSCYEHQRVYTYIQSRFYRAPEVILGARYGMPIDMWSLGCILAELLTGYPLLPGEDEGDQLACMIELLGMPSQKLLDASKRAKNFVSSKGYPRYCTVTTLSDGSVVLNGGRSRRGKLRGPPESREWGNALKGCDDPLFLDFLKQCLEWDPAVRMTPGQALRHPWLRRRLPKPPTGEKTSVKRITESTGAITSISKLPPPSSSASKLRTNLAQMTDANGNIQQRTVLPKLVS

Structure (SMILES)	test	setting	remaining binding
Cc1cnc(Nc2ccc(C(=O)N3CCC(N4CCCC4)CC3)cc2)nc1-c1cc2ccccc2s1	binding	1 µM	1.3%
CO[C@@H](C)c1c(Nc2ccc([C@H](N(C)C(=O)C3CCS(=O)(=O)CC3)C(F)(F)F)cc2)cnc2cc(Cl)nn12	cell-free assay	1 µM	89%
CCN1CCN(Cc2ccc(C(=O)Nc3ccc(C)c(Oc4ccc5c(c4)CC(=O)N5)c3)cc2C(F)(F)F)CC1	binding	1 µM	95%
COc1ncc2cc3ccccc3nc2c1C#N	cell-free assay	5 µM	85%
COc1cnc(Nc2cccc(S(N)(=O)=O)c2)nc1N1CCN(c2ccccc2)CC1	binding	1 µM	70%
CN(CCCC(F)(F)F)c1nccc(-c2cnn3ncccc23)n1	binding	1 µM	77%
C[C@@]1(Cc2ccc(C#N)cc2)C(=O)N(c2cc(Cl)cc(Cl)c2)c2ncc(C(=O)NC3(c4nc(C5CCC5)no4)CC3)n21	cell-free assay	1 µM	93%
C=CC(=O)N1CCC(C(=O)NCC(=O)N2CCN(c3nc(-c4cnc(N)nc4C(F)F)nc(N4CCOCC4)n3)CC2)CC1	binding	1 µM	80%
O=C(NCC1CCOCC1)c1n[nH]cc1NC(=O)c1c(F)cccc1F	binding	1 µM	8.3%
COc1cc(-c2cn(C3CCc4ccccc4N(CC(F)(F)F)C3=O)nn2)ccc1-n1ccc(C)n1 (centres unmarked)	cell-free assay	1 µM	94%
O=C(NCCCN1CCOCC1)c1ccc(Nc2ncc(Cl)c(-c3ccc(Cl)s3)n2)cc1	binding	1 µM	2.9%
C[C@@H](c1ccc(-n2cnc3c(N)ncnc32)cc1)N1CCc2nn(C)c(Cc3ccccc3)c2C1=O	binding	0.1 µM	79%
O=C(NCCCN1CCOCC1)c1ccc(Nc2nccc(-c3cc4ccccc4s3)n2)cc1	binding	1 µM	16%
CS(=O)(=O)N1CCCC(NC(=O)[C@H](CCC2CCCCC2)NC(=O)c2ccc(CNc3ncnc4c3nnn4-c3ccccc3)cc2)C1 (some centres unmarked)	cell-free assay	0.1 µM	100%
